Measured values reported in ChEMBL document CHEMBL1121362, “DNA intercalating compounds as potential antitumor agents. 1. Preparation and properties of 7H-pyridocarbazoles” (1980).

Legend:
[1] = system: L1210; test: The compound was tested for maximum tolerated dose (MTD) against L1210 cells in […] mice; assay type: functional, Mus musculus
How it was run: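 Acute toxicity in mice by the usual procedure. MTD is the highest dose that can be given without any animal death.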

[2] = system: L1210; test: The compound was tested for optimum dose fraction of MTD against L1210 cells in […] mice; assay type: functional, Mus musculus
How it was run: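 L1210 leukaemia, 10^5 cells ip into DBA2 mice. Single ip dose of the acetate salt 24 h later, with 20–30 mice per group. Dose is expressed as a fraction of the MTD, where the MTD (highest dose causing no deaths) is taken as unity.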

[3] = system: Calf thymus DNA; test: DNA binding affinity constant in calf-thymus DNA at pH 7.4; assay type: nucleic-acid assay; settings: Bos taurus
How it was run: (§1)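 Calf thymus DNA (4 µg/mL) at 25 °C, with drug at 10^-5 M, titrated with microliter portions of ethidium bromide (100 µg/mL stock in buffer). Fluorescence excitation was 546 nm and emission 590 nm. Apparent affinity constant (Kap) was derived from Scatchard plots of the competition.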

[4] = Acid dissociation constant (pKa) measured by UV spectroscopy
[5] = system: Calf thymus DNA; test: DNA binding affinity constant for calf-thymus DNA at pH 6; assay type: nucleic-acid assay; settings: Bos taurus; how it was run: as §1
[6] = system: Calf thymus DNA; test: DNA binding affinity constant for calf-thymus DNA at pH 5; assay type: nucleic-acid assay; settings: Bos taurus; how it was run: as §1
[7] = organism: Mus musculus; test: The mean survival time of treated animals (T) was compared to that of control animals(C) calculated as % T/C = (treated survival/control) x 100; assay type: functional
How it was run: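 DBA2 mice, 20–30 per group, given 10^5 L1210 cells ip. 24 h later one ip injection of drug (acetate salt, water-soluble); controls get solvent alone. Deaths recorded daily and survivors past 45 days counted as cured. T/C = mean survival treated/control ×100, with significance by Student's t test.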

SMILES: C[n+]1ccc2ccc3[nH]c4ccc(O)cc4c3c2c1.[I-]
- MTD [1]: 25 mg/kg
- OD [2]: 1
- K app [3]: 180000 M⁻¹

SMILES: COc1ccc2c(c1)c1c3ccncc3ccc1n2C
- pKa [4]: 6.6
- K app [5]: 467000 M⁻¹
- K app [6]: 1.1e+06 M⁻¹
- K app [3]: 123000 M⁻¹

SMILES: C[n+]1ccc2c(ccc3[nH]c4ccc(O)cc4c32)c1.[I-]
- MTD [1]: 50 mg/kg
- OD [2]: 0.5
- K app [3]: 67000 M⁻¹

SMILES: COc1ccc2[nH]c3ccc4cc[n+](CCO)cc4c3c2c1.[I-]
- MTD [1]: 100 mg/kg
- OD [2]: 0.5
- K app [3]: 110000 M⁻¹
- T/C [7]: 116%

SMILES: Oc1ccc2[nH]c3ccc4cnccc4c3c2c1
- pKa [4]: 6.75
- K app [5]: 82000 M⁻¹
- K app [6]: 240000 M⁻¹
- K app [3]: 19000 M⁻¹

SMILES: COc1ccc2[nH]c3ccc4cnccc4c3c2c1
- pKa [4]: 6.4
- K app [5]: 110000 M⁻¹
- K app [6]: 150000 M⁻¹
- K app [3]: 77000 M⁻¹

SMILES: COc1ccc2c(c1)c1c3cnccc3ccc1n2C
- pKa [4]: 5.9
- K app [5]: 250000 M⁻¹
- K app [6]: 530000 M⁻¹
- K app [3]: 146000 M⁻¹

SMILES: Oc1ccc2[nH]c3ccc4cccnc4c3c2c1
- pKa [4]: 5.35
- K app [5]: 30000 M⁻¹
- K app [6]: 115000 M⁻¹
- K app [3]: 16000 M⁻¹

SMILES: COc1ccc2[nH]c3ccc4c[n+](C)ccc4c3c2c1.[I-]
- MTD [1]: 50 mg/kg
- OD [2]: 0.5
- K app [3]: 200000 M⁻¹

SMILES: COc1ccc2c(c1)c1c3ncccc3ccc1n2C
- pKa [4]: 5.35
- K app [5]: 37000 M⁻¹
- K app [6]: 157000 M⁻¹
- K app [3]: 23000 M⁻¹

SMILES: COc1ccc2[nH]c3ccc4ccncc4c3c2c1
- pKa [4]: 5.75
- K app [5]: 44000 M⁻¹
- K app [6]: 170000 M⁻¹
- K app [3]: 35000 M⁻¹

SMILES: C[n+]1cccc2c3c(ccc21)[nH]c1ccccc13.[I-]
- MTD [1]: 50 mg/kg
- OD [2]: 0.5
- K app [3]: 60000 M⁻¹

SMILES: COc1ccc2[nH]c3ccc4cc[n+](CCN5CCCCC5)cc4c3c2c1.[Cl-]
- MTD [1]: 10 mg/kg
- OD [2]: 1
- K app [3]: 120000 M⁻¹

SMILES: COc1ccc2c(c1)c1c3c[n+](CCN4CCCCC4)ccc3ccc1n2C.[Cl-]
- MTD [1]: 10 mg/kg
- OD [2]: 0.5
- K app [3]: 300000 M⁻¹

SMILES: COc1ccc2c(c1)c1c3cc[n+](C)cc3ccc1n2C.[I-]
- MTD [1]: 150 mg/kg
- OD [2]: 0.5
- K app [3]: 310000 M⁻¹
- T/C [7]: 115%

SMILES: COc1ccc2[nH]c3ccc4ncccc4c3c2c1
- pKa [4]: 5.6
- K app [5]: 40000 M⁻¹
- K app [6]: 120000 M⁻¹
- K app [3]: 16000 M⁻¹

SMILES: COc1ccc2[nH]c3ccc4cccnc4c3c2c1
- pKa [4]: 5.25
- K app [5]: 32000 M⁻¹
- K app [6]: 100000 M⁻¹
- K app [3]: 18000 M⁻¹

SMILES: COc1ccc2c(c1)c1c3c[n+](C)ccc3ccc1n2C.[I-]
- MTD [1]: 25 mg/kg
- OD [2]: 0.7
- K app [3]: 695000 M⁻¹
- T/C [7]: 122%

SMILES: COc1ccc2[nH]c3ccc4cc[n+](C)cc4c3c2c1.[I-]
- MTD [1]: 50 mg/kg
- OD [2]: 0.5
- K app [3]: 290000 M⁻¹

SMILES: Oc1ccc2[nH]c3ccc4ccncc4c3c2c1
- pKa [4]: 6.4
- K app [5]: 115000 M⁻¹
- K app [6]: 300000 M⁻¹
- K app [3]: 42000 M⁻¹
